HTRA1 inhibitor – blocks human HTRA1 serine peptidase; Q92743; inhibition, % at 5.96 µM; recombinant HTRA1, FP-rhodamine activity-based probe, fluorescence polarization; 0.5% of 340,000 active; in the data active means inhibition above about 36%;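 further: 0% = enzyme with DMSO and 100% = wells lacking enzyme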
Target sequence (Q92743 whole entry, looked up): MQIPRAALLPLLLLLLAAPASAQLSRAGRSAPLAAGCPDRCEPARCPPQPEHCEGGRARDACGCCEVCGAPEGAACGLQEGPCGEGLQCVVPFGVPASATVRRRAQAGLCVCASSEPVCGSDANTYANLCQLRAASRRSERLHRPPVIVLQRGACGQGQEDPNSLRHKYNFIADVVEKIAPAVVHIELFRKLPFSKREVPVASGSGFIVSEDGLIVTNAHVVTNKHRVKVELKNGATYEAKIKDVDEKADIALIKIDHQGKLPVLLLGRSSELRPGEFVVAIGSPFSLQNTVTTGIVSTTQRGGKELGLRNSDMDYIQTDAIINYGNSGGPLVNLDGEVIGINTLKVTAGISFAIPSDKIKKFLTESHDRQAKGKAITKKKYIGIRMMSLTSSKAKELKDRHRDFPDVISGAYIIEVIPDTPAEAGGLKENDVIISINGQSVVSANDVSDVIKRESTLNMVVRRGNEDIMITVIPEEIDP
DAGLB inh – blocks human DAGLB lipase activity; Q8NCG7; HEK293T DAGLB membrane lysate, EnzChek fluorogenic substrate; inhibition, % at 5.17 µM; 0.059% of 340,000 active; AID 504411; in the data active means inhibition above about 34%;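 further: 0% = enzyme with vehicle and 100% = wells lacking enzyme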
SIAE inh – inhibitors of human sialic acid acetylesterase SIAE | 0.69% of 370,000 active | SIAE FP-Rh probe binding, fluorescence polarization | Q9HAT2 | inhibition, % at 9.66 µM | AID 1053197;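 active means inhibition above a cutoff: mean of compounds within the control limits plus 3 SD of those, cut at about 17% in these data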;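 further: 0% = plate median of compound wells and 100% = probe without SIAE protein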
TCR CD3 inh – inhibitors of human TCR-CD3 interaction; TAMRA-labeled TCR probe fluorescence, biochemical; inhibition, % at 9.4 µM; 0.37% of 360,000 active; AID 651800; in the data active means inhibition above about 19%;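 further: recombinant mutant TCR 2C K166C tagged with TAMRA read by polarization; 0% = receptor in buffer alone and 100% = receptor with positive control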
mABHD4 FP – inhibits mouse alpha/beta hydrolase domain 4; Q8VD66; purified mABHD4, FP-Rh probe fluorescence polarization; inhibition, % at 8.92 µM; 0.54% of 370,000 active; AID 720543;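 active means inhibition exceeding the mean over every tested compound plus 3 SD, cut at about 30% in these data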;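 further: 0% = plate median of compound wells and 100% = S159A mutant with DMSO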
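Assay system: mABHD4 protein; medium: HEPES pH 7.0, NaCl, Pluronic buffer; dosing: 8.92 µM, single dose; schedule: 45 min + 60 min at 25 °C; signal: FP readout, ex 525 nm / em 598 nm; read-out: normalized percent inhibition of probe labeling; repeats: single replicate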
mABHD4 conf – ABHD4 (mouse) inhibition, FP confirmation; shares compounds with mABHD4 FP; purified mABHD4, FP-Rh probe fluorescence polarization; inhibition, % at 8.92 µM; 55% of 1,800 active; AID 720658;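 active means mean inhibition across replicates above the hit cutoff set in the primary screen, cut at about 30% in these data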;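 further: 0% = wild-type ABHD4 with DMSO and 100% = catalytically dead S159A mutant with DMSO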
The depositor's hits bear a star; x = no result shown. Hits are enriched below; roughly 1.6% of the tested compounds scored in any of these assays.

SMILES	HTRA1 inhibitor	DAGLB inh	SIAE inh	TCR CD3 inh	mABHD4 FP	mABHD4 conf
Cc1ccc(-n2nc(C)c3c2OC(N)=C(C#N)C3c2ccco2)cc1 (stereo not drawn)	8	4	14	-2	41*	20
COc1ccc(-c2nc3cc(C)ccn3c2NCC2CCCO2)cc1OC (stereo not drawn)	2	-1	-2	5	7	x
COc1cccc(/C=C2/C(=O)NN(c3ccc(F)cc3)C2=O)c1	-5	9	4	-9	13	x
O=c1c2c(-c3ccccc3)csc2ncn1/N=C/c1ccc(O)c([N+](=O)[O-])c1	0	-2	0	4	1	x
Cc1ccc(-c2cc(C(=O)NCCCN3CCOCC3)no2)cc1	-7	-1	0	0	3	x
O=C(/C=C/c1ccc(-c2ccccc2[N+](=O)[O-])o1)c1ccc(Br)cc1	-26	-2	7	-1	21	x
COc1cc(/C=C2\SC(=O)N(c3cccc(Cl)c3)C2=O)cc([N+](=O)[O-])c1O	13	16	1	7	37*	41*
CCOC(=O)/C(=N/Nc1ccccc1)c1csc(Nc2ccccc2)n1	27	-4	9	-8	10	x
Cc1ccc(OC(=S)Nc2ccc(O)cc2)cc1	3	3	4	18	44*	0
CCCCCOc1ccc(Br)cc1CSC(=N)N	-17	1	0	3	40*	49*
CCOc1cccc(-c2nn3c(-c4cccc(C)c4)nnc3s2)c1	x	x	-5	x	-50	x
COc1cccc(NC(=O)CN(C)C(=O)/C=C/c2cn(-c3ccccc3)nc2-c2ccc(OC)c(OC)c2)c1	-109	-7	-81	16	-85	x
CCOC(=O)C1=C(C)NC2=C(C(=O)c3ccccc32)C1c1ccc(O)cc1 (stereo not drawn)	22	21	5	-8	43*	49*
O=C(NC1=N[C@@]2(C=C3CCCCC3n3c(=O)n(-c4ccccc4)c(=O)n32)[C@H](Cc2ccccc2)N1Cc1ccccc1)c1ccccc1 (stereo partly drawn)	x	x	9	x	20	x
CCOC(=O)N1CCN(C(=O)C[C@H]2C[C@@]3(C(=O)OC)C(=C[C@H](C(C)(C)C)O[C@@H]3C)N(Cc3ccco3)C2=O)CC1	x	x	-2	x	-3	x
CC1(C)Cc2c(c(-c3ccco3)[nH]c(=O)c2C#N)CS1	8	2	10	15	30*	5
O=C(O)c1cc([N+](=O)[O-])c(NCCC2=CCCCC2)c([N+](=O)[O-])c1	-6	12	6	0	55*	66*
Cc1onc(-c2ccccc2Cl)c1C(=O)Nc1ccccc1	-8	-4	1	-6	-7	x
CCC(C)Sc1cc(-c2nc3ccc(C)cn3c2NCc2ccccc2)ccc1OC (stereo not drawn)	14	-8	10	2	43*	36*
Cc1cc(C)cc(N(CC(=O)NC2CCC(C)CC2)S(=O)(=O)c2cccs2)c1 (stereo not drawn)	x	x	1	x	19	x
O=C(NCc1ccccc1)[C@@H]1CCCN1C(=O)[C@H]1CCCN1C(=O)c1ccc(F)c(F)c1	x	x	9	4	6	x
COc1ccc(Cl)cc1NC(=O)NNC(=O)c1ccccn1	2	7	3	-17	40*	29
CCCCNc1c(-c2ccc(Sc3ccc(OC)cc3)cc2)nc2cc(C)ccn12	17	-5	15	-4	39*	39*
CC[C@@H](CCCCCCCn1ccc2ccccc21)CCC(=O)N(c1ccccc1)c1ccccc1	x	x	2	x	0	x
CCC(C)N(C(=O)CNc1nnnn1-c1ccccc1)C(C)CC (stereo not drawn)	x	x	1	x	0	x
SMILES	HTRA1 inhibitor	DAGLB inh	SIAE inh	TCR CD3 inh	mABHD4 FP	mABHD4 conf
CN(C)CCNc1ncnc2c1ncn2[C@H]1CN(Cc2ccc3c(c2)OCO3)C[C@@H](CO)O1	x	x	-4	4	34*	15
COC(=O)C1CN(Cc2ccccc2)CCS(=O)(=O)N1Cc1cccc(Cl)c1 (stereo not drawn)	x	x	-8	x	-12	x
C=CCN1C(=O)[C@H](CC(=O)NCC2CCCCC2)[C@@]2(C(=O)OCC)CCCC=C12	x	x	-3	x	-7	x
NC(Cc1ccc(Cl)cc1)c1csc(Nc2ccc(C(F)(F)F)cn2)n1 (stereo not drawn)	x	x	-2	6	32*	30*
c1cc2c(cc1C1CCCCC1)c1c3n2CCCNC3CCC1 (stereo not drawn)	26	2	10	4	36*	57*
COc1cc(/C=N/NC(=O)[C@H](Cc2c[nH]c3ccccc23)NC(=O)OCC(C)C)cc([N+](=O)[O-])c1O	16	18	33*	6	41*	49*
CC1CCN(c2c(NCc3ccc(C(=O)N(C)C4CCCCC4)cc3)c(=O)c2=O)CC1	-4	4	1	6	-1	x
CC(CSc1nc2ccccc2s1)Cn1c(N2CCCC2)nc2c1c(=O)[nH]c(=O)n2C (stereo not drawn)	-12	5	4	-1	39*	42*
Cc1ccc(NC(=O)[C@@H]2CC(=O)O[C@@H]2c2ccccc2)cc1C	x	x	15	x	6	x
CC(C)CNc1cccc2c1S(=O)(=O)N(Cc1cccc(F)c1)[C@@H](C)[C@H](c1ccccc1)O2	x	x	3	-1	2	x
CC(C)c1ccc(NC(=O)O[C@H]2CC[C@@]34CCCN3C(=O)CCC[C@H]4[C@H]2C)cc1	x	x	-5	x	-1	x
CCOC(=O)NC1(NCC(C)C)Oc2ccccc2O1	17	0	8	5	33*	3
CO[C@H]1C=CO[C@@]2(C)Oc3c(C)c(O)c4c(O)c(c(C=NN5CCN(C)CC5)c(O)c4c3C2=O)NC(=O)C(C)=CC=C[C@H](C)[C@H](O)[C@@H](C)[C@@H](O)[C@@H](C)[C@H](OC(C)=O)[C@@H]1C	34	22	10	-6	33*	10
CCCCNc1c(-c2ccc(SC3CCCCC3)cc2)nc2ccccn12	-17	-10	17	0	44*	14
COCc1cc(C)nc(SCC(=O)Nc2ccc3c(c2)OCCO3)c1C#N	2	-2	-1	-4	-5	x
Nc1sc2c(c1C(=O)NCCc1ccccc1)CCCC2	x	x	13	4	37*	4
COC(=O)[C@]12C[C@H](CC(=O)N3CCCCC3)C(=O)N(Cc3ccc(Cl)cc3Cl)C1=C[C@H](C(C)C)O[C@@H]2C1CC1	x	x	-3	x	-2	x
Cc1ccc(NC(=O)N2CCC(N(C)CCC(C)C)CC2)cc1F	x	x	-3	x	0	x
Cc1cccc2cc(/C=N/Nc3ccc(C(=O)O)cc3)c(Cl)nc12	-1	2	-3	12	38*	44*
Cc1csc(=O)n1CC(=O)OCc1nnc(-c2ccc(Cl)cc2)o1	7	3	1	-3	36*	5
Cc1nc(C)c(-c2csc(Nc3ccc(O)c(C(=O)O)c3)n2)s1	-3	5	-12	6	45*	31*
